From ChEMBL document CHEMBL1133793, “Polyamines with N-(3-phenylpropyl) substituents are effective competitive inhibitors of trypanothione reductase and trypanocidal agents” (Bioorg Med Chem Lett, 2001)

Key:
[1] = system: Trypanosoma brucei; assay: Tested in vitro for trypanocidal activity against a drug sensitive strain of Trypanosoma brucei Lab 110 EATRO; assay type: functional, organism-based
Summary of the method: (§1)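 Bloodstream-form trypanosomes were grown in vitro in culture medium containing fetal bovine serum, which the paper notes contains polyamine oxidase. IC50 values in µM.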

[2] = system: Trypanosoma brucei; assay: Tested in vitro for trypanocidal activity against KETRI 243 an uncloned clinical isolate of Trypanosoma brucei. rhodesiense; assay type: functional, organism-based; summary of the method: as §1
[3] = system: Trypanosoma brucei; assay: Tested in vitro for trypanocidal activity against KETRI 243-As-10-3 a pentamidine and melarsoprol resistant clone of Trypanosoma brucei. rhodesiense KETRI 243; assay type: functional, organism-based; summary of the method: as §1
[4] = system: Trypanosoma brucei; assay: Tested in vitro for trypanocidal activity against KETRI 269 an uncloned clinical isolate of Trypanosoma brucei. rhodesiense; assay type: functional, organism-based; summary of the method: as §1
[5] = target: Trypanothione reductase (Trypanosoma cruzi, UniProt P28593); assay: Tested for binding affinity against trypanothione reductase from Trypanosoma cruzi
Summary of the method: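 Recombinant T. cruzi TR purified from glutathione reductase-deficient E. coli SG5 strain. Activity read as NADPH oxidation at 340 nm, 23 °C, in HEPES 100 mM pH 7.25 with EDTA 1 mM, NADPH 0.18 mM and TR 2.2 µg/mL. Velocities taken at five trypanothione levels (15-75 µM) and five inhibitor levels. Km(obs) fitted by Michaelis–Menten; Ki from weighted regression of Km(obs) against [I].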

Trypanothione reductase, sequence (P28593 whole entry): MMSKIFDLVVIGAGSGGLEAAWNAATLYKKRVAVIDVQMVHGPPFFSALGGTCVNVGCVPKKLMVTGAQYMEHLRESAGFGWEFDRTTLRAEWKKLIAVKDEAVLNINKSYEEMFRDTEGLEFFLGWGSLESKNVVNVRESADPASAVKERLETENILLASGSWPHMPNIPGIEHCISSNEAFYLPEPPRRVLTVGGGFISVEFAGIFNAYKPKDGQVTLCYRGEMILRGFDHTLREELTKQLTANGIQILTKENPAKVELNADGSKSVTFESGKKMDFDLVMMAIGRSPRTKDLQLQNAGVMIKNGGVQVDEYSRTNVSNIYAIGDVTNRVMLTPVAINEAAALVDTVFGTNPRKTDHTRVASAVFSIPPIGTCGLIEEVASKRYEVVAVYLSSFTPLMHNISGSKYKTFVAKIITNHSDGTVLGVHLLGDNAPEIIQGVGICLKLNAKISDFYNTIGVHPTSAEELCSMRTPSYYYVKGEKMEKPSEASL

| Structure (SMILES) | IC50 [1] | IC50 [2] | IC50 [3] | IC50 [4] | Ki [5] |
| --- | --- | --- | --- | --- | --- |
| c1ccc(CCCN(CCCCN(CCCc2ccccc2)CCCN(CCCc2ccccc2)CCCc2ccccc2)CCCN(CCCc2ccccc2)CCCc2ccccc2)cc1 | 22 µM | 35 µM | 24 µM | 30.5 µM | 10.3 µM |
| NCCCN(CCCCN(CCCN)CCCc1ccccc1)CCCc1ccccc1 | 0.66 µM | 0.79 µM | 0.66 µM | 0.58 µM |  |
| c1ccc(CCCNCCCCN(CCCNCCCc2ccccc2)CCCc2ccccc2)cc1 | 0.22 µM | 0.36 µM | 0.46 µM | 0.54 µM | 3.5 µM |
| c1ccc(CCCNCCCNCCCCNCCCN(CCCc2ccccc2)CCCc2ccccc2)cc1 | 0.4 µM | 0.16 µM | 0.53 µM | 0.27 µM | 3.62 µM |
| c1ccc(CCCNCCCN(CCCCN(CCCc2ccccc2)CCCN(CCCc2ccccc2)CCCc2ccccc2)CCCc2ccccc2)cc1 | 3.05 µM | 3.35 µM | 5.5 µM | 2.2 µM | 0.151 µM |
| NCCCN(CCCCN(CCCNCCCc1ccccc1)CCCc1ccccc1)CCCc1ccccc1 | 0.27 µM | 0.16 µM | 0.16 µM | 0.16 µM | 1.38 µM |
| NCCCCN(CCCNCCCc1ccccc1)CCCc1ccccc1.NCCCN(CCCCNCCCc1ccccc1)CCCc1ccccc1 | 0.31 µM | 0.53 µM | 0.57 µM | 0.38 µM | 4.67 µM |
| NCCCNCCCCNCCCNCCCc1ccccc1 |  |  |  |  | 37.6 µM |
| NCCCCN(CCCN)CCCc1ccccc1 |  |  |  |  | 14.1 µM |
| c1ccc(CCCNCCCNCCCCNCCCNCCCc2ccccc2)cc1 | 0.81 µM | 1.5 µM | 2.2 µM | 1.8 µM | 12.3 µM |
| c1ccc(CCCNCCCN(CCCCN(CCCNCCCc2ccccc2)CCCc2ccccc2)CCCc2ccccc2)cc1 | 0.12 µM | 0.14 µM | 0.15 µM | 0.16 µM | 0.614 µM |
